Results taken from ChEMBL document CHEMBL1144505, “Synthesis, analytical behaviour and biological evaluation of new 4-substituted pyrrolo[1,2-a]quinoxalines as antileishmanial agents” (Bioorg Med Chem, 2007).
pIC50: −log10 of the molar value.

Columns and labels:
Leishmania amazonensis = assay: Antileishmanial activity against Leishmania amazonensis MHOM/BR/1987/BA promastigotes by MTT assay after 1 to 2 days; assay type: functional, organism-based
How it was run: (§1)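 Promastigotes harvested at stationary growth phase (10⁶/ml), washed and incubated with compounds in culture medium. Viability was read by MTT reduction to formazan, with detergent lysis and absorbance at 570 nm; in some experiments parasites were instead counted under microscope. […] Values are means of three independent experiments.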

PBMC [1] = assay: Cytotoxicity against human PBMC by MTT assay after 3 to 4 days; assay type: cell-based
How it was run: (§2)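 Freshly isolated PBMC from healthy volunteers were prepared on a Ficoll gradient and cultured in medium alone or stimulated with PHA (5 µg/ml). Compounds were added, and after 3–4 days cells were harvested, washed and counted by trypan blue exclusion; in some experiments MTT was used instead. IC50 was obtained by linear regression, and the maximum tolerated concentration was also assessed.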

[2] = Selectivity index, ratio of IC50 for phytohemagglutininin-activated-PBMC to IC50 for Leishmania amazonensis MHOM/BR/1987/BA promastigotes; assay type: functional
How it was run: (§3)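 Selectivity index is the IC50 on PHA-activated PBMC divided by the IC50 against the L. amazonensis or L. infantum promastigotes.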

PBMC [3] = assay: Cytotoxicity against human phytohemagglutininin-activated-PBMC by MTT assay after 3 to 4 days; assay type: cell-based; how it was run: as §2
[4] = Partition coefficient, log D at pH 7.4; details: octanol/water
Leishmania infantum = assay: Antileishmanial activity against Leishmania infantum clone MCAN/GR/82/LEM497 promastigotes by MTT assay after 1 to 2 days; assay type: functional, organism-based; how it was run: as §1
[5] = Selectivity index, ratio of IC50 for phytohemagglutininin-activated-PBMC to IC50 for Leishmania infantum clone MCAN/GR/82/LEM497 promastigotes; assay type: functional; how it was run: as §3

| SMILES | logD [4] | pIC50 (Leishmania amazonensis) | pIC50 (PBMC [1]) | Ratio IC50 [2] | pIC50 (PBMC [3]) | pIC50 (Leishmania infantum) | Ratio IC50 [5] |
| --- | --- | --- | --- | --- | --- | --- | --- |
| COc1ccc(CCc2nc3ccccc3n3cccc23)cc1OC | 2.97 | 4.52 | < 4.00 | >3.3 | < 4.00 | < 4.30 |  |
| CCCCCc1nc2ccccc2n2cccc12 | 4.04 | < 4.30 | < 4.00 | <1 | 4.52 | < 4.30 | <1 |
| C[C@@H]1[C@H](O)[C@@H](C)/C=C/C=C/C=C/C=C/C=C/C=C/C=C/[C@H](O[C@@H]2O[C@H](C)[C@@H](O)[C@H](N)[C@@H]2O)C[C@@H]2O[C@](O)(C[C@@H](O)C[C@@H](O)[C@H](O)CC[C@@H](O)C[C@@H](O)CC(=O)O[C@H]1C)C[C@H](O)[C@H]2C(=O)O [AMPHOTERICIN B] |  | 6.00 | < 4.00 | 96 | 4.02 | 6.05 | 106.6 |
| C/C=C/c1ccc2ccccc2n1 [CHIMANINE B] | 2.23 | 5.30 | 4.37 | 8.4 | 4.38 | 5.15 | 6 |
| CCCCCc1nc2cc(OC)ccc2n2cccc12 | 4.38 | < 4.30 | 4.18 | <1 | 4.35 | < 4.30 | <1 |
| C/C=C/c1nc2ccc(OC)cc2n2cccc12 | 3.48 | 6.00 | 5.15 | 5 | 5.30 | 6.30 | 10 |
| CCC/C=C/c1nc2ccc(OC)cc2n2cccc12 | 4.3 | 5.40 | 4.26 | 7.5 | 4.52 | 5.60 | 12 |
| c1ccc2c(c1)nc(CCc1ccc3c(c1)OCO3)c1cccn12 | 3.84 | 5.15 | < 4.00 | 9.3 | 4.19 | < 4.30 |  |
| CCC/C=C/c1nc2cc(OC)ccc2n2cccc12 | 4.52 | 5.22 | 4.22 | 6.7 | 4.40 | 6.00 | 40 |
| CCCCC#Cc1nc2cc(OC)ccc2n2cccc12 | 4.35 | 5.52 | 5.22 | 1.7 | 5.30 | 5.15 | 0.7 |
| CCCCC#Cc1nc2ccccc2n2cccc12 | 4.36 | 4.74 | 4.30 | 1.4 | 4.60 | 4.60 | 1 |
| CCC/C=C/c1nc2ccccc2n2cccc12 | 4.44 | 5.30 | 4.15 | 10.4 | 4.28 | 5.15 | 7.4 |
| COc1ccc2c(c1)nc(/C=C/c1ccccc1)c1cccn12 |  | 4.44 | < 4.00 |  | < 4.00 | 5.30 |  |
| CCCc1nc2cc(OC)ccc2n2cccc12 | 3.4 | < 4.30 | < 4.00 |  | 4.05 | < 4.30 |  |
| C/C=C/c1nc2cc(OC)ccc2n2cccc12 | 3.47 | 5.15 | 5.30 | 0.7 | 5.30 | 5.70 | 2.5 |

Second part, led by results:

| logD [4] | SMILES | pIC50 (Leishmania amazonensis) | pIC50 (PBMC [1]) | Ratio IC50 [2] | pIC50 (PBMC [3]) | pIC50 (Leishmania infantum) | Ratio IC50 [5] |
| --- | --- | --- | --- | --- | --- | --- | --- |
| 3.44 | C/C=C/c1nc2ccccc2n2cccc12 | 6.30 | 5.22 | 10 | 5.30 | 6.15 | 7.1 |
| 3.35 | CCCc1nc2ccccc2n2cccc12 | < 4.30 | < 4.00 |  | 4.00 | < 4.30 |  |
| 3.08 | C=Cc1nc2ccccc2n2cccc12 | 5.52 | 5.52 | 0.3 | 6.00 | 6.30 | 2 |
| 3.6 | c1ccc(-c2nc3ccccc3n3cccc23)cc1 | < 4.30 | < 4.00 |  | < 4.00 | < 4.30 |  |
| 3.3 | C/C=C\c1nc2ccccc2n2cccc12 | 5.40 | 5.10 | 1.5 | 5.22 | 6.10 | 7.5 |
| 2.55 | C[C@H]1O[C@H]1c1nc2ccccc2n2cccc12 (relative stereo) | < 4.30 | < 4.00 |  | < 4.00 | < 4.30 |  |
| 2.61 | C[C@@H]1O[C@H]1c1nc2ccccc2n2cccc12 (relative stereo) | < 4.30 | < 4.00 |  | < 4.00 | < 4.30 |  |
| 4.12 | C1=C(c2nc3ccccc3n3cccc23)CCCC1 | < 4.30 | < 4.00 |  | < 4.00 | < 4.30 |  |
| 4.84 | C(=C\c1nc2ccccc2n2cccc12)/c1ccccc1 | 4.46 | < 4.00 | >2.9 | < 4.00 | < 4.30 |  |
